According to ChEMBL document CHEMBL1133101, “7-Methyl-6,7,8,9,14,15-hexahydro-5H-benz[d]indolo[2,3-g]azecine: a new heterocyclic system and a new lead compound for dopamine receptor antagonists” (J Med Chem, 2000):

Assays:
[1] = Percent decrease in Dopamine receptor D2 binding using spiperone; set-up: scale not given: the % may be the effect or the level left
[2] = molecular target: Glutamate [NMDA] receptor (Homo sapiens) (UniProt Q05586+Q12879+Q13224+O15399+O60391+Q14957+Q8TCU5); assay: Percent decrease of N-methyl-D-aspartate glutamate receptor binding using MK-801; type: protein-complex assay; set-up: concentration or dose not given beside the values
In short: (§1)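 Preliminary screen of receptors isolated from rat or pig tissues, run with minor changes to standard procedures. Each compound was tested at a single fixed concentration for each receptor. The read-out was the percent decrease in binding of the named radioligand.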

D(2) dopamine receptor = D(2) dopamine receptor (Rattus norvegicus, UniProt P61169); assay: Binding affinity against Dopamine receptor D2 of rat striatal mambranes using [3H]spiperone
Chain of D(2) dopamine receptor (P61169 whole entry): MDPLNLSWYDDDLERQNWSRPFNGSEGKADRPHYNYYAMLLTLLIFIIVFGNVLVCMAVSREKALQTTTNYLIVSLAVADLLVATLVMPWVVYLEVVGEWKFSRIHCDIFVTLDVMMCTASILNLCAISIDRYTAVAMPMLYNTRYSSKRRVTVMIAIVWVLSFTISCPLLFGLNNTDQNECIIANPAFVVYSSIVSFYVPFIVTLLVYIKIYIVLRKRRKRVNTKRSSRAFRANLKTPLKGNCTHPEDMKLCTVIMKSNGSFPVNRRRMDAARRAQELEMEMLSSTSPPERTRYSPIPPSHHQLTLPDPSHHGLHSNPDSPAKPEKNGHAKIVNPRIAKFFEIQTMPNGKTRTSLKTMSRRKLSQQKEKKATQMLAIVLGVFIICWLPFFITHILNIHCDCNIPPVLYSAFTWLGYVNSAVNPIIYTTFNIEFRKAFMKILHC
In short: (§2)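 Rat striatal receptor preparations were used, with [3H]SCH23390 for D1, [3H]spiperone for D2 and [3H]RP62203 for 5-HT2. Ki ([…]) was derived from competitive displacement of the radioligand, with n = 3–7.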

[3] = molecular target: Sulfonylurea receptors; K-ATP channels (Homo sapiens) (UniProt Q14654+O60706+Q09428+Q15842); assay: Percent inhibition of glibenclamide binding to K+ channel; type: protein-complex assay; set-up: concentration or dose not given beside the values
Chain of Sulfonylurea receptors; K-ATP channels (Homo sapiens) (O60706 whole entry, looked up): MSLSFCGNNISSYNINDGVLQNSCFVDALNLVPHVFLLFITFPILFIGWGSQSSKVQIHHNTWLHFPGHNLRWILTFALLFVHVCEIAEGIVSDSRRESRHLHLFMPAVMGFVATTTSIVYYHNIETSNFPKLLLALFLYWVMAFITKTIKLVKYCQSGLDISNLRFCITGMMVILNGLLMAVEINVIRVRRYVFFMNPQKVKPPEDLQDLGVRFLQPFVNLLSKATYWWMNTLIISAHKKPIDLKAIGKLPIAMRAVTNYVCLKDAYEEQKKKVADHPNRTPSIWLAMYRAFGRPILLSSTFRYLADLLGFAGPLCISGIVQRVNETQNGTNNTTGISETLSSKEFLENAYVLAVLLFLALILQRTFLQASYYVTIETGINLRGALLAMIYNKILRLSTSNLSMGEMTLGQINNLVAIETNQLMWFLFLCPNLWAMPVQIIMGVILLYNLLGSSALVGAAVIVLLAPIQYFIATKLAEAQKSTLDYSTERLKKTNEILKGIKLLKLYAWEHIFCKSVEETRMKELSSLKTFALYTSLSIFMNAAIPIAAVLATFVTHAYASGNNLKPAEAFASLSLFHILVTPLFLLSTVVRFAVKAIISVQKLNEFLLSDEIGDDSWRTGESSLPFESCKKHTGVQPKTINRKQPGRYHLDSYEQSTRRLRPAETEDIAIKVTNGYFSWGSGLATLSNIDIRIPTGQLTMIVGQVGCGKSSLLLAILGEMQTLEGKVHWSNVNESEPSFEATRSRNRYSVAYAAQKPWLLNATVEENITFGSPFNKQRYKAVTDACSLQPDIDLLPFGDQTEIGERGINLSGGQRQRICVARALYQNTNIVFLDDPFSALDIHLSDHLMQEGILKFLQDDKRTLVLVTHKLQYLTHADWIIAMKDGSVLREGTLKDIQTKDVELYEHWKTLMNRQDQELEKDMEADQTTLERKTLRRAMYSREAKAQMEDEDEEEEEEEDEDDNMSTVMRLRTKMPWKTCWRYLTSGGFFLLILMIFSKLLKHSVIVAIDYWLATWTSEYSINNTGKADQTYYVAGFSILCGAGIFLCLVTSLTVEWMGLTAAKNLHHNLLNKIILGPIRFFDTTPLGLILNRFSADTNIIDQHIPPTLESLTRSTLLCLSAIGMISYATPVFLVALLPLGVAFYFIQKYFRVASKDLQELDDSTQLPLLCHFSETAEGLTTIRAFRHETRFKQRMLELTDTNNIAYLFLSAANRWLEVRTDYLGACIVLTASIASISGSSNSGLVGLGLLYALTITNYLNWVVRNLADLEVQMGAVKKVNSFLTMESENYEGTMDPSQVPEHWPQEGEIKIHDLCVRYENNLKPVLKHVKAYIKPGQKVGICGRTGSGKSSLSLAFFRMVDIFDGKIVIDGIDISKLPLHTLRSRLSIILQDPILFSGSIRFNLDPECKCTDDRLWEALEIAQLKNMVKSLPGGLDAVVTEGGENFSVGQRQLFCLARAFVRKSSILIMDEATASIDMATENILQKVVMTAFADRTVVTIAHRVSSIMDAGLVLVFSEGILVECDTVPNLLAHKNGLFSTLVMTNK
Chain of Sulfonylurea receptors; K-ATP channels (Homo sapiens) (Q09428 whole entry, looked up): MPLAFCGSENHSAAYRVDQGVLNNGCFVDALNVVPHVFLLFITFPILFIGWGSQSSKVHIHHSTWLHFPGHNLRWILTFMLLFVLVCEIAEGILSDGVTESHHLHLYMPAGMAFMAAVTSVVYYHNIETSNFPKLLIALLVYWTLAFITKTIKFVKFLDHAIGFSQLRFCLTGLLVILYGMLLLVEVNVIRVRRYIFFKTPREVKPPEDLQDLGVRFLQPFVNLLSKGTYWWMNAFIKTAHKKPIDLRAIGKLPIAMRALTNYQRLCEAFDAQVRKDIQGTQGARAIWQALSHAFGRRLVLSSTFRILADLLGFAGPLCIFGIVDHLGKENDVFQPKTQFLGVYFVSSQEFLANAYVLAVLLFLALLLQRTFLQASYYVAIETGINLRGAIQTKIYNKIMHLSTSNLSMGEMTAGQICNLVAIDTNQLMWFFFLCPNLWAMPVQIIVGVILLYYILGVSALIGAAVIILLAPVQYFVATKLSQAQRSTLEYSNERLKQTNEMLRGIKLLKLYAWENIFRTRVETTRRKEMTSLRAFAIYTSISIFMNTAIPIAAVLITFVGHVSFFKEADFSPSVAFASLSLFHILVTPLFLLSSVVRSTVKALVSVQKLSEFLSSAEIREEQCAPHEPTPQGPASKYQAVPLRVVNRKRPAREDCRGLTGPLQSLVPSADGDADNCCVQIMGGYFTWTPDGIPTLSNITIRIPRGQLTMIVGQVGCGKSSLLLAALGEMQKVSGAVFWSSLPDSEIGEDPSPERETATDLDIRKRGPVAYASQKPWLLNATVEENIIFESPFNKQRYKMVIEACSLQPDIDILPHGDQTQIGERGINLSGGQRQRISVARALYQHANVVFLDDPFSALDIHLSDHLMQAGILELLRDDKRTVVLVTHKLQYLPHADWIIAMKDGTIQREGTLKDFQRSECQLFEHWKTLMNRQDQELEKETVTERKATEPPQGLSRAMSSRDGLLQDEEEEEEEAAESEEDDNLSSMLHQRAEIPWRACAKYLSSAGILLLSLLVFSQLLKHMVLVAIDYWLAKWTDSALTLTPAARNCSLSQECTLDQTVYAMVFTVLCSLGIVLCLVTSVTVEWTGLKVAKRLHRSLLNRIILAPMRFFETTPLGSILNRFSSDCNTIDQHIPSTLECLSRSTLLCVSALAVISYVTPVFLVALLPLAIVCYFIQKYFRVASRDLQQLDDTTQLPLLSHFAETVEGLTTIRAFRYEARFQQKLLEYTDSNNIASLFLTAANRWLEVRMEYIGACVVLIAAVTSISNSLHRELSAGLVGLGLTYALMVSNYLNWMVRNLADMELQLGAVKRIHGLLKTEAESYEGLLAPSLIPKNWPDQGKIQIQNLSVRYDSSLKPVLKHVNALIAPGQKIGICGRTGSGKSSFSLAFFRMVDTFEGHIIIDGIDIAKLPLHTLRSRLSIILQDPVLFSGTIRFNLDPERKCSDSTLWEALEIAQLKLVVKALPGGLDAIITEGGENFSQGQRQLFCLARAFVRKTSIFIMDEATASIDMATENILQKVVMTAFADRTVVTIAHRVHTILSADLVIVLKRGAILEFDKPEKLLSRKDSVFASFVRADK
Chain of Sulfonylurea receptors; K-ATP channels (Homo sapiens) (Q14654 whole entry, looked up): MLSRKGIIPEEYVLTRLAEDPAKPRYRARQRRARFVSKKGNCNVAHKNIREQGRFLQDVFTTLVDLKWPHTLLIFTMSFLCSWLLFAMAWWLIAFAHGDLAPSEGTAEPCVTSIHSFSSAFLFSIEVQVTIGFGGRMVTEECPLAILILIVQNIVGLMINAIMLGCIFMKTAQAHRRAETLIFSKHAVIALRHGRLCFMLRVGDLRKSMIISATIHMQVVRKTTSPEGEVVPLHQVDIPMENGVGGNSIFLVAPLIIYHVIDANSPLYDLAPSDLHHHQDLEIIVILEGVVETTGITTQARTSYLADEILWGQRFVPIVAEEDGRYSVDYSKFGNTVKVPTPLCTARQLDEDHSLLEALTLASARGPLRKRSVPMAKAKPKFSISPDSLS
Chain of Sulfonylurea receptors; K-ATP channels (Homo sapiens) (Q15842 whole entry, looked up): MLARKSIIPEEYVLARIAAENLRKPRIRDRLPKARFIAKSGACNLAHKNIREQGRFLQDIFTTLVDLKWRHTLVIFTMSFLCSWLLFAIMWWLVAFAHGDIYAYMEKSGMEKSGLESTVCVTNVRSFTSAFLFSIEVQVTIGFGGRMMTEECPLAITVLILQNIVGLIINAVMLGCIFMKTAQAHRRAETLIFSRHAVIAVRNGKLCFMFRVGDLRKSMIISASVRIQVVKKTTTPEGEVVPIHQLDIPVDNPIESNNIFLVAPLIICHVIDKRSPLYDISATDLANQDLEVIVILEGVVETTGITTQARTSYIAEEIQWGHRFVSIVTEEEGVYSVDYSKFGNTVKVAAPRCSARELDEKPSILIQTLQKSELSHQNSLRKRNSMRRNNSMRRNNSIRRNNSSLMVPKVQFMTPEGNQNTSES
In short: as §1

D(1A) dopamine receptor = D(1A) dopamine receptor (Rattus norvegicus, UniProt P18901); assay: Binding affinity against Dopamine receptor D1 of rat striatal receptor using [3H]SCH-23390
In short: as §2

[4] = % Decrease of adenosine carrier-receptor -bound radioactivity using NBTI as a radioligand.; set-up: concentration or dose not given beside the values
In short: as §1

[5] = molecular target: Sodium-dependent serotonin transporter (Homo sapiens) (UniProt P31645); assay: % Decrease of 5-HT carrier-receptor -bound radioactivity using paroxetine as a radioligand.; set-up: concentration or dose not given beside the values
Chain of Sodium-dependent serotonin transporter (Homo sapiens) (P31645 whole entry, looked up): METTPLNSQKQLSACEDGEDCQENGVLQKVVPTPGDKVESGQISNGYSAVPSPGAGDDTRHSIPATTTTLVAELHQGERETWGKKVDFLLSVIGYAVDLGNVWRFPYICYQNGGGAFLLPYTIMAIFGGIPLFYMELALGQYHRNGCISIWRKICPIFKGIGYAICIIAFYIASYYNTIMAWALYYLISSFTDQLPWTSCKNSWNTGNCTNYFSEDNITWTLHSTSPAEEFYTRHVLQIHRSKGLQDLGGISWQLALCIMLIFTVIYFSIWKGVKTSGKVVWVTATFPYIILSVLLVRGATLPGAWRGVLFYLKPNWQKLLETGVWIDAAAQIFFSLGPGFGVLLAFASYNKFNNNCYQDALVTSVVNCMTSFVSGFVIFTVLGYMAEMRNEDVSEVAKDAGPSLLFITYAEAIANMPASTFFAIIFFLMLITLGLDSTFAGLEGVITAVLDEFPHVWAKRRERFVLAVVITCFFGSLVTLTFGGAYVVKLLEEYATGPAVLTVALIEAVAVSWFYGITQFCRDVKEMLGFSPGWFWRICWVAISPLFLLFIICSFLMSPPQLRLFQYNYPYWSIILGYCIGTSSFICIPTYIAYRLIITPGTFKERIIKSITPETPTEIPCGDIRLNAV
In short: as §1

[6] = molecular target: T1, Muscarinic acetylcholine receptor M1 (Homo sapiens) (UniProt P11229); assay: Percent decrease of Muscarinic acetylcholine receptor M1 binding using pirenzepine; set-up: scale not given: the % may be the effect or the level left
T1 sequence (whole entry): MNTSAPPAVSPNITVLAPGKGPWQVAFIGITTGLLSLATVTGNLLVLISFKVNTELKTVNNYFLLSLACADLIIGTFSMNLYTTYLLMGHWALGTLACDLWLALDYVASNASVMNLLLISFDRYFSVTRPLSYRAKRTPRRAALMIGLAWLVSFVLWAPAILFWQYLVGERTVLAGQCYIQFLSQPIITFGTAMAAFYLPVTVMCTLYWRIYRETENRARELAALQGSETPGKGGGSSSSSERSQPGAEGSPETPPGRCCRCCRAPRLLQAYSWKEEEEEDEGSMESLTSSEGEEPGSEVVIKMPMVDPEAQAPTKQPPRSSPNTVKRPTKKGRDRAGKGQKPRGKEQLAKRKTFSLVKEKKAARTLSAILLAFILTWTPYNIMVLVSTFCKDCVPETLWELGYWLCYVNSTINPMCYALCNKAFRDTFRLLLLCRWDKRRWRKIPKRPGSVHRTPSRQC
In short: as §1

[7] = molecular target: T2, Adenosine receptor A1 (Homo sapiens) (UniProt P30542); assay: Percent decrease in Adenosine A1 receptor binding using CPDPX; set-up: scale not given: the % may be the effect or the level left
T2 sequence (whole entry): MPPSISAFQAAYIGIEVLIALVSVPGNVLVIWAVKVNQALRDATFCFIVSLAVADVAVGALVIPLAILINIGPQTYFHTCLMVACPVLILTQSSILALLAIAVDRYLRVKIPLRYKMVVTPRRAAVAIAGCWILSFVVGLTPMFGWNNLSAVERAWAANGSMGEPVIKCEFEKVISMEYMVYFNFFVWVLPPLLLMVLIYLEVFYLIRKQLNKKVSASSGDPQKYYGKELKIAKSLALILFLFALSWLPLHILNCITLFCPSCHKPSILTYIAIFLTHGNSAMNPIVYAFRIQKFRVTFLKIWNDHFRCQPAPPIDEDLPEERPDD

[8] = molecular target: D(1A) dopamine receptor (Rattus norvegicus) (UniProt P18901); assay: Percent decrease in Dopamine receptor D1 binding using SCH-23390; set-up: scale not given: the % may be the effect or the level left
[9] = Percent decrease in Bradykinin receptor binding; set-up: concentration or dose not given beside the values
In short: as §1

[10] = molecular target: Angiotensin II receptor (Homo sapiens) (UniProt P30556+P50052); assay: Percent decrease of Angiotensin II receptor binding; type: protein assay; set-up: concentration or dose not given beside the values
In short: as §1

[11] = molecular target: Neuronal acetylcholine receptor (Rattus norvegicus) (UniProt P04757+P09483+P12389+P12390+P12392+P43144+Q9JLB5+P12391+P43143+P20420+Q05941); assay: % Decrease of Nicotinic acetylcholine receptor-bound radioactivity using cytisine as a radioligand.; type: protein-complex assay; set-up: scale not given: the % may be the effect or the level left
In short: as §1

[12] = Percent decrease of Endothelin receptor binding using [125I]sarafotoxin; set-up: concentration or dose not given beside the values
[13] = molecular target: T3, Glutamate receptor ionotropic AMPA (Homo sapiens) (UniProt P48058+P42263+P42262+P42261); assay: Percent decrease in Quisqualate receptor binding using AMPA; type: protein-complex assay; set-up: scale not given: the % may be the effect or the level left
In short: as §1

[14] = % Decrease of Phorbol Diester Receptor -bound radioactivity using PDBU as a radioligand.; set-up: scale not given: the % may be the effect or the level left
In short: as §1

[15] = molecular target: GABA-A receptor; anion channel (Homo sapiens) (UniProt P14867+P47870+P18507+P28472+P48169+Q99928+Q9UN88+P34903+O00591+O14764+Q8N1C3+P18505+P78334+P47869+P31644+Q16445); assay: Displacement of muscimol from GABA-A receptor; type: protein-complex assay
In short: as §1

[16] = molecular target: T4, 5-hydroxytryptamine receptor 1A (Homo sapiens) (UniProt P08908); assay: Percent decrease in 5-hydroxytryptamine 1A receptor binding using 8-OH-DPAT; set-up: concentration or dose not given beside the values
T4 sequence (whole entry): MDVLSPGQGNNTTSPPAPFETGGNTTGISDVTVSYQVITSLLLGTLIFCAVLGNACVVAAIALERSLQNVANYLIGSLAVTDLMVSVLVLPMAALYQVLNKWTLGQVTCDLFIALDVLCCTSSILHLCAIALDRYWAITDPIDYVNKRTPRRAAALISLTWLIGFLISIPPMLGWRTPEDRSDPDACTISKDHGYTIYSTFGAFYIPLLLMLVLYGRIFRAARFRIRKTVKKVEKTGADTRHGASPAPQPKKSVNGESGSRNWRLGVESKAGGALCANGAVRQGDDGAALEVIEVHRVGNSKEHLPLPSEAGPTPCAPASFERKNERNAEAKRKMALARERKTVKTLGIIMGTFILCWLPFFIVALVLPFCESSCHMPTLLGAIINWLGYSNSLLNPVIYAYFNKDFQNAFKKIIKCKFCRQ
In short: as §1

[17] = molecular target: Serotonin 2 (5-HT2) receptor (Homo sapiens) (UniProt P41595+P28223+P28335); assay: (§3) Percent decrease in 5-hydroxytryptamine 2 receptor binding using ketanserin; type: protein assay; set-up: scale not given: the % may be the effect or the level left
In short: as §1

[18] = molecular target: Serotonin 2 (5-HT2) receptor (Rattus norvegicus, UniProt P30994+P08909+P14842); assay: Binding affinity against 5-hydroxytryptamine 2 receptor in rat striatum using [3H]-RP62203; type: tissue-based
[19] = molecular target: D(2) dopamine receptor (Rattus norvegicus) (UniProt P61169); assay: Percent decrease in Dopamine receptor D2 binding using spiperone; set-up: scale not given: the % may be the effect or the level left
Chain of D(2) dopamine receptor (Rattus norvegicus) (P61169 whole entry): as the sequence (P61169 whole entry) above
In short: as §1

[20] = molecular target: T2, Adenosine receptor A1 (Homo sapiens); assay: Percent decrease in adenosine-A1-receptor binding using CPDPX; set-up: scale not given: the % may be the effect or the level left
In short: as §1

[21] = molecular target: Adrenergic receptor alpha-1 (Homo sapiens) (UniProt P35348+P25100+P35368); assay: Percent decrease in Alpha-1 adrenergic receptor binding using prazosin; type: protein assay
In short: as §1

[22] = molecular target: Serotonin 2 (5-HT2) receptor (Rattus norvegicus) (UniProt P30994+P08909+P14842); assay: as §3; type: protein assay; set-up: scale not given: the % may be the effect or the level left
In short: as §1

[23] = molecular target: T3, Glutamate receptor ionotropic AMPA (Homo sapiens); assay: Percent decrease of Quisqualate receptor binding using AMPA; type: protein-complex assay; set-up: scale not given: the % may be the effect or the level left
In short: as §1

## COc1cc2c(cc1OC)Cc1[nH]c3ccccc3c1CCN(C)CC2
[1]
  Activity: -77%
[2]
  Activity: -44%
D(2) dopamine receptor
  Ki: 730 nM
[3]
  Activity: 1%
D(1A) dopamine receptor
  Ki: 91 nM
[4]
  Activity: -9%
[5]
  Activity: -2%
[6]
  Activity: -22%
[7]
  Activity: 3%
[8]
  Activity: -82%
[9]
  Activity: -19%
[10]
  Activity: 9%
[11]
  Activity: -10%
[12]
  Activity: 1%
[13]
  Activity: -8%
[14]
  Activity: -1%
[15]
  Activity: -23%
[16]
  Activity: -22%
[17]
  Activity: -67%
[18]
  Ki: 960 nM

## CN1CCc2c([nH]c3ccccc23)Cc2[nH]c3ccccc3c2CC1
[1]
  Activity: -95%
[2]
  Activity: -56%
D(2) dopamine receptor
  Ki: 79 nM
[3]
  Activity: 0%
D(1A) dopamine receptor
  Ki: 9.6 nM
[4]
  Activity: -11%
[5]
  Activity: -13%
[6]
  Activity: -14%
[7]
  Activity: -6%
[8]
  Activity: -95%
[9]
  Activity: -21%
[10]
  Activity: 9%
[11]
  Activity: -7%
[12]
  Activity: 0%
[13]
  Activity: 0%
[14]
  Activity: -5%
[15]
  Activity: -4%
[16]
  Activity: -25%
[17]
  Activity: -80%
[18]
  Ki: 180 nM

## C[N+]12CCc3c([nH]c4ccccc34)C1c1[nH]c3ccccc3c1CC2 (configuration not stated)
[2]
  Activity: -20%
[3]
  Activity: 6%
[4]
  Activity: 7%
[5]
  Activity: -33%
[6]
  Activity: -15%
[19]
  Activity: -22%
[20]
  Activity: 11%
[21]
  Decrease: -64%
[9]
  Activity: -4%
[10]
  Activity: -3%
[11]
  Activity: 3%
[12]
  Activity: 0%
[14]
  Activity: -17%
[15]
  Activity: -4%
[16]
  Activity: -3%
[22]
  Activity: -32%
[23]
  Activity: 11%
